Results from ChEMBL document CHEMBL4368912, “Discovery and Development of N-[4-(1-Cyclobutylpiperidin-4-yloxy)phenyl]-2-(morpholin-4-yl)acetamide Dihydrochloride (SUVN-G3031): A Novel, Potent, Selective, and Orally Active Histamine H3 Receptor Inverse Agonist with Robust Wake-Promoting Activity” (J Med Chem, 2019).
Activity calls are given as the source filed them. No cut-off for these calls is given here.

Tests used:
Cytochrome P450 2C9 = Cytochrome P450 2C9 (Homo sapiens, UniProt P11712); test: Inhibition of CYP2C9 (unknown origin); type: ADME
CHO-K1 [1] = test: Induction of phospholipidosis in CHOK1 cells up to 300 uM incubated for 24 hrs by fluorescent-labeled phospholipid probe NBD-PE based fluorescence assay; type: cell-based, Cricetulus griseus; settings: chinese hamster, cho-k1, 24 h
[2] = Mutagenicity in Salmonella typhimurium TA98 in presence of metabolic activation by Ames test; type: toxicity; settings: salmonella enterica subsp. enterica serovar typhimurium
Rattus norvegicus [3] = test: In vivo receptor occupancy at histamine 3 receptor in Wistar rat frontal cortex at 1 to 3 mg/kg, po after measured after 4 to 6 hrs by LC-MS/MS analysis relative to control; type: functional
[4] = Metabolic stability in human liver microsomes in presence of NADPH after 30 mins by LC-MS/MS analysis; type: ADME, Microsome; settings: read-out: Stability
[5] = Partition coefficient, log P of the compound; type: physicochemical; settings: octanol/water
[6] = Fraction unbound in dog plasma at 1 uM by equilibrium dialysis; type: ADME, cell-free, Canis lupus familiaris
How it was run: (§1)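 Rapid equilibrium dialysis of fresh rat, dog or human plasma at a compound concentration of 1.0 µM. Unbound fraction reported as a percentage.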

Cytochrome P450 2C8 = molecular target: T1, Cytochrome P450 2C8 (Homo sapiens, UniProt P10632); test: Inhibition of CYP2C8 (unknown origin); type: ADME
T1 sequence (P10632 whole entry): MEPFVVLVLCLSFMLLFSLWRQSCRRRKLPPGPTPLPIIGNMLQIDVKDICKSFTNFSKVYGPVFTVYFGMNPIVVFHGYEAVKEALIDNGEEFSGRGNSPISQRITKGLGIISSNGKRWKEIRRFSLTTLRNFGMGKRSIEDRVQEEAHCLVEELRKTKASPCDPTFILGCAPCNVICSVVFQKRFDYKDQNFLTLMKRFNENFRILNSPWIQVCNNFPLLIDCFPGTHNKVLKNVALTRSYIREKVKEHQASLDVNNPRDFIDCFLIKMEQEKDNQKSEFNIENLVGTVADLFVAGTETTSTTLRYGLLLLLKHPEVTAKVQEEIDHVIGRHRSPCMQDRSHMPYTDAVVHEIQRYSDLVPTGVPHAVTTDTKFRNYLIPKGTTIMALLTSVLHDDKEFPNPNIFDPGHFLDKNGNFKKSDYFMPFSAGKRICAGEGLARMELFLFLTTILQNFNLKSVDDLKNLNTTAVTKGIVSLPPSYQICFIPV

Rattus norvegicus [7] = test: Induction of wake promoting activity in orexin-B-saporin lesioned Wistar rat assessed as decrease in number of direct REM sleep onset episodes at 10 to 30 mg/kg, po dosed 15 mins before start of dark phase; type: functional, organism-based
How it was run: (§2)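 Rats carried epidural frontal-cortex EEG screws, nuchal EMG leads, and bilateral lateral hypothalamic orexin-B-saporin (490 ng/0.8 µl). After at least 3 weeks' recovery, they were dosed 15 min before lights-off in a crossover design with a 1-week washout. Wake, NREM and REM time was totalled over 3 h. DREM was scored as REM after ≥60 s wake. Dunnett's test was used.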

[8] = Dissociation constant, pKa1 of the compound by potentiometric titration assay; type: physicochemical
[9] = Mutagenicity in Salmonella typhimurium TA100 in presence of metabolic activation by Ames test; type: toxicity; settings: salmonella enterica subsp. enterica serovar typhimurium
How it was run: (§3)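 Reverse-mutation test in Salmonella typhimurium TA1537, TA1535, TA98 and TA100 and in E. coli WP2 uvrA, run with and without metabolic activation.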

PBL = test: Clastogenic activity in human peripheral blood lymphocytes by chromosomal aberration test; type: toxicity, cell-based
Rattus norvegicus [10] = test: Induction of wake promoting activity in orexin-B-saporin lesioned Wistar rat assessed as increase in wake time at 10 to 30 mg/kg, po dosed 15 mins before start of dark phase; type: functional, organism-based; how it was run: as §2
Cytochrome P450 3A4 = Cytochrome P450 3A4 (Homo sapiens, UniProt P08684); test: Inhibition of CYP3A4 in human liver microsomes using midazolam as substrate after 2 mins by LC-MS/MS analysis; type: ADME
Bone marrow cell = test: Clastogenic activity in micronucleus of mouse bone marrow cells; type: toxicity, cell-based
[11] = Toxicity in Wistar rat up to 100 mg/kg, po by Irwin's test; type: organism-based; settings: in vivo
How it was run: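 CNS safety was screened with a modified Irwin's test at oral doses up to 100 mg/kg.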

[12] = Fraction unbound in rat brain at 1 uM by equilibrium dialysis; type: ADME, tissue-based
[13] = Metabolic stability in dog liver microsomes in presence of NADPH after 30 mins by LC-MS/MS analysis; type: ADME, Canis lupus familiaris, Microsome; settings: read-out: Stability
[14] = Toxicity in Wistar rat assessed as effect on latency to fall at 30 to 100 mg/kg, po by rotarod test; type: organism-based; settings: in vivo
How it was run: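 Motor coordination was assessed on the rotarod as latency to fall after oral doses of 30 and 100 mg/kg.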

[15] = Metabolic stability in monkey liver microsomes in presence of NADPH after 30 mins by LC-MS/MS analysis; type: ADME, Macaca mulatta, Microsome; settings: rhesus monkey, read-out: Stability
[16] = Apparent permeability across basolateral to apical side in human Caco2 cells at 10 uM; type: ADME, cell-based; settings: Caco-2
How it was run: (§4)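 Caco-2 monolayers; bidirectional permeability measured at 10 µM, with and without the P-gp inhibitor verapamil.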

[17] = Apparent permeability across apical to basolateral side in human Caco2 cells at 10 uM; type: ADME, cell-based; settings: Caco-2; how it was run: as §4
[18] = Solubility in water; type: physicochemical
[19] = Mutagenicity in Salmonella typhimurium TA100 in absence of metabolic activation by Ames test; type: toxicity; settings: salmonella enterica subsp. enterica serovar typhimurium; how it was run: as §3
[20] = Metabolic stability in rat liver microsomes in presence of NADPH after 30 mins by LC-MS/MS analysis; type: ADME, Microsome; settings: read-out: Stability
CHO-K1 [21] = test: Cytotoxicity in CHOK1 cells up to 300 uM incubated for 24 hrs by MTT assay; type: cell-based, Cricetulus griseus; settings: chinese hamster, cho-k1, 24 h
[22] = Metabolic stability in human hepatocytes after 30 mins by LC-MS/MS analysis; type: ADME, cell-based, Hepatocyte; settings: read-out: Stability
[23] = Volume of distribution in Beagle dog at 1 mg/kg, iv by LC-MS/MS analysis; type: ADME, organism-based, Canis lupus familiaris; settings: in vivo
Rattus norvegicus [24] = test: Effect on locomotor activity in Wistar rat up to 100 mg/kg, po by open field test; type: ADME, organism-based; settings: in vivo
[25] = Fraction unbound in human plasma at 1 uM by equilibrium dialysis; type: ADME, cell-free; how it was run: as §1
[26] = Ratio of drug uptake in Wistar rat brain to plasma at 3 mg/kg, po by LC-MS/MS analysis; type: ADME, organism-based; settings: brain and plasma, read-out: BPR
How it was run: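 Fasted male Wistar rats were dosed orally with water for injection as the vehicle. Total brain and plasma concentrations were measured at 1 h after dosing and expressed as a ratio.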

[27] = Tmax in Beagle dog at 3 mg/kg, po or 1 mg/kg, iv by LC-MS/MS analysis; type: ADME, organism-based, Canis lupus familiaris; settings: in vivo
[28] = Mutagenicity in Escherichia coli WP2 in absence of metabolic activation by Ames test; type: toxicity; how it was run: as §3
[29] = Toxicity in dog assessed as effect on body temperature at 10 to 25 mg/kg, po; type: organism-based, Canis lupus familiaris; settings: in vivo
How it was run: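 Male dogs received oral doses of 10, 18 and 25 mg/kg. Body weight, body temperature, blood pressure, heart rate and ECG were monitored.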

[30] = Mutagenicity in Salmonella typhimurium TA1535 in absence of metabolic activation by Ames test; type: toxicity; settings: salmonella enterica subsp. enterica serovar typhimurium

Sequence of Cytochrome P450 3A4 (P08684 whole entry): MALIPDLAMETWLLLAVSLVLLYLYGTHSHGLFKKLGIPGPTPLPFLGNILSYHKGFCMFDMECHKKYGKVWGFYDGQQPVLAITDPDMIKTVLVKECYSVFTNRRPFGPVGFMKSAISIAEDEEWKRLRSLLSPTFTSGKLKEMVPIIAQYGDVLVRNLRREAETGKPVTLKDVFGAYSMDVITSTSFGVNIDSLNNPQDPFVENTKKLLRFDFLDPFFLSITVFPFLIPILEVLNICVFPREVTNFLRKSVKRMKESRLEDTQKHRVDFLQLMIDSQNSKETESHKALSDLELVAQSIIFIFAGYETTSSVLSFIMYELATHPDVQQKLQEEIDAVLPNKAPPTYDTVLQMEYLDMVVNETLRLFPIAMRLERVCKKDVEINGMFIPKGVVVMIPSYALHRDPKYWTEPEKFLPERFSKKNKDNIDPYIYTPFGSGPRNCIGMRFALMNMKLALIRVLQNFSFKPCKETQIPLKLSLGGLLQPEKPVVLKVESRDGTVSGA
Sequence of Cytochrome P450 2C9 (P11712 whole entry): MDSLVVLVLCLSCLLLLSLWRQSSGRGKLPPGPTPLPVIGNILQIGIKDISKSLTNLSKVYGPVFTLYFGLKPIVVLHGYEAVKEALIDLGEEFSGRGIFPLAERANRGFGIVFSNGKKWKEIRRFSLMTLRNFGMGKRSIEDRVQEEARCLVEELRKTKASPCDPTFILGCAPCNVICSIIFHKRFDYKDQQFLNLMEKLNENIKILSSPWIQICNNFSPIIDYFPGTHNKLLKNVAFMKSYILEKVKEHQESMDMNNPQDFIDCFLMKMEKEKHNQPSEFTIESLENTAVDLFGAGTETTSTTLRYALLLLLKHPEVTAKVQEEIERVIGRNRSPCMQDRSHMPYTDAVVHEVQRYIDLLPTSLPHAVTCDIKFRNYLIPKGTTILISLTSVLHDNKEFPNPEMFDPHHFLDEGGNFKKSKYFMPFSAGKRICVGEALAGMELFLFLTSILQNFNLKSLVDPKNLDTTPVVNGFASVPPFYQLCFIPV

Cl.Cl.O=C(CN1CCOCC1)Nc1ccc(OC2CCN(C3CCC3)CC2)cc1
IC50 (Cytochrome P450 2C9): > 45 µM | Activity (CHO-K1 [1]): Non-Toxic | Activity [2]: Non-Toxic | Occ (Rattus norvegicus [3]): 50% | remaining at 0.5 h [4]: < 5% | logP [5]: 2.2 | fraction unbound at 1 µM [6]: 0.52 | IC50 (Cytochrome P450 2C8): > 45 µM | Activity (Rattus norvegicus [7]): Active | pKa [8]: 8.5 | Activity [9]: Non-Toxic | Activity (PBL): Non-Toxic | Activity (Rattus norvegicus [10]): Active | IC50 (Cytochrome P450 3A4): > 45 µM | Activity (Bone marrow cell): Non-Toxic | Activity [11]: Non-Toxic | fraction unbound at 1 µM [12]: 0.57 | remaining at 0.5 h [13]: 13% | Activity [14]: Non-Toxic | remaining at 0.5 h [15]: 35% | Papp B→A at 10 µM [16]: 30.8 ×10⁻⁶ cm/s | Papp A→B at 10 µM [17]: 30.8 ×10⁻⁶ cm/s | solubility [18]: 730 mg/mL | Activity [19]: Non-Toxic | remaining at 0.5 h [20]: 27% | Activity (CHO-K1 [21]): Non-Toxic | remaining at 0.5 h [22]: < 5% | Vd [23]: 5.2 L/kg | Activity (Rattus norvegicus [24]): Non-Toxic | fraction unbound at 1 µM [25]: 0.7 | Kp [26]: 0.93 | Tmax [27]: 15 to 60 min | Activity [28]: Non-Toxic | Activity [29]: Non-Toxic | Activity [30]: Non-Toxic
